Source: ChEMBL document CHEMBL4028902, “Azetidine and Piperidine Carbamates as Efficient, Covalent Inhibitors of Monoacylglycerol Lipase” (J Med Chem, 2017)
Calls of active or inactive are those of the source. The calls are words filed in the database; no cut-off is given here.

How the values were obtained:
[1] = Lipophilicity, log D of the compound; assay type: physicochemical; details: octanol/water
Mus musculus [2] = assay: In vivo inhibition of MAGL in C57Bl6 mouse assessed as increase in 2-AG levels in brain at 1 mg/kg, sc measured at 0.5 hrs by LC-MS/MS method relative to control; assay type: functional
How it was run: (§1)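 C57Bl6 mice, 7 weeks old, 4 per cage, food and water ad libitum, dosed subcutaneously in DMSO/Cremophor/saline (5:5:90, v/v/v). Brains taken after isoflurane, cardiac puncture and cervical dislocation at 0.5, 1, 2, 4, 8, 12 and 24 h (3 mice per time point); vehicle group at 1 h. Frozen in liquid nitrogen, homogenized in 3 volumes PMSF/NH4OAc buffer pH 2.0, d5-2-AG internal standard, ACN extraction, LC-MS/MS (positive ESI, SRM).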

Mus musculus [3] = assay: In vivo inhibition of MAGL in C57Bl6 mouse assessed as increase in 2-AG levels in brain at 1 mg/kg, sc measured after 1 to 24 hrs by LC-MS/MS method; assay type: functional, organism-based; how it was run: as §1
[4] = molecular target: T1, Platelet-activating factor acetylhydrolase (Homo sapiens) (UniProt Q13093); details: 10 uM
T1 sequence (whole entry): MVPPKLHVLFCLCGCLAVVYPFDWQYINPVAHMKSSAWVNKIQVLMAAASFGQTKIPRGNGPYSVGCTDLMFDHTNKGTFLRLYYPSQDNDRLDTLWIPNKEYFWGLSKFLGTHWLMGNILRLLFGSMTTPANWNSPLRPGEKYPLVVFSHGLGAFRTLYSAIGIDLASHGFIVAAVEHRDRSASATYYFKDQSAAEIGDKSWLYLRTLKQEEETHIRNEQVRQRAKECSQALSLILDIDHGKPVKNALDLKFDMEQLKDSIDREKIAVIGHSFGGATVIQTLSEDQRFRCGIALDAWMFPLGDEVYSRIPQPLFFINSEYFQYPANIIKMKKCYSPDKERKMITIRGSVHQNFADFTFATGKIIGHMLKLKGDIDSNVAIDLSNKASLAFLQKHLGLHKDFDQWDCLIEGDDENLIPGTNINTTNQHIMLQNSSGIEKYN

[5] = Cmax in C57Bl6 mouse brain at 1 mg/kg, sc; assay type: ADME, organism-based; set-up: dose 1 mg/kg, route subcutaneous
How it was run: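 Subcutaneous dosing of C57Bl6 mice in DMSO/Cremophor/saline (5:5:90). Plasma (NaF/K2EDTA tubes) and cerebellum collected at 0.5–24 h, 3 mice per time point. Cerebellum diluted 1:4 (w/v) with water and homogenized; samples deproteinated with methanol/acetonitrile plus internal standard, then HPLC-MS/MS. LLOQ 1.0 ng/mL plasma, 0.5 ng/mL brain homogenate. PK parameters by noncompartmental analysis.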

[6] = Ratio of unbound drug level in C57Bl6 mouse brain to plasma at 1 to 10 mg/kg, sc; assay type: ADME, organism-based

| logD [1] | inhibition [4] [%] | Cmax [5] [nM] | Kp uu [6] | Compound | fold change (FC) (Mus musculus [2]) | inhibition (Mus musculus [3]) |
| --- | --- | --- | --- | --- | --- | --- |
| 4.3 |  |  |  | O=C(OC(C(F)(F)F)C(F)(F)F)N1CC(c2ccn(-c3ccccc3)n2)C1 | 3 | inactive |
|  | > 70 | 0.14 | 0.5 | O=C(OC(C(F)(F)F)C(F)(F)F)N1CCC(c2ccn(-c3ccccc3)n2)CC1 |  |  |
